Compound activity (PubChem BioAssay)
M1 ag = activates the M1 muscarinic receptor; CHO-M1 cells, Fluo-4 calcium fluorescence, agonist mode; stronger effect = higher value; B-score at 10 µM; actives 3% (n = 64,000); AID 626;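 active = fluorescence rise, raw or as B-score row- and column-corrected plate score, outside the 99.7% band of its plate's samples, either direction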
HePTP inh = inhibitors of human HePTP phosphatase. AID 521. inhibition, % at 20 µM. P35236. recombinant HePTP phosphatase activity, OD absorbance. actives 0.64% (n = 110,000); in the data active = inhibition above about 50%;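 note: plate controls were vehicle for no effect and reference inhibitor for full effect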
SF1 activator = SF-1 (human) activation; CHO-K1 Gal4-SF-1 LBD luciferase reporter; % increase over DMSO SF-1-specific signal; activation, % at 10 µM; actives 1.9% (n = 65,000); AID 522;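 active = activation above the mean activation of all tested compounds plus 3 SD, cut at about 50% in these data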
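material = CHO-K1 cells with Gal4–hSF-1 LBD chimera plus Gal4-driven luciferase | compound = 10 µM single point, 1% DMSO | incubation = 20 h compound exposure at 37 °C after 1 h cell settling | measured by = SteadyLite luciferase luminescence | evaluation = percent activation relative to DMSO median and mock-transfected background | control set = DMSO negative control and −SF1 background wells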
RORa activator = RORA (human) activation | CHO-K1 Gal4-RORA LBD luciferase reporter, luminescence; percent increase over mock-subtracted basal signal | activation, % at 10 µM | actives 1.5% (n = 65,000);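 active = activation above the mean of all tested compounds plus 3 SD, cut at about 49% in these data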;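 note: 0% = DMSO-treated RORA cells and 100% = added signal equal to DMSO minus mock-transfected cells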
M1 antagonist = antagonists of rat M1 muscarinic receptor; P08482; B-score at 10 µM; CHO-M1 cells, Fluo-4 calcium, ACh EC80 antagonist mode; stronger effect = lower value; AID 628; actives 3.4% (n = 64,000);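 active = calcium fluorescence response, raw or row-and-column corrected B-score, differing from the plate sample mean either way at a set confidence level, mostly lower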
D1 mod = allosterically modulates the human D1 dopamine receptor. B-score at 10 µM. P21728. HEK293 D1, CRE-luciferase, dopamine EC30 potentiation; actives deviate in either direction. actives 5.9% (n = 58,000);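 active = luminescence count or its row- and column-corrected plate score outside the 99.7% band of the plate's sample wells, on either side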
Target sequence (P21728 whole entry, looked up): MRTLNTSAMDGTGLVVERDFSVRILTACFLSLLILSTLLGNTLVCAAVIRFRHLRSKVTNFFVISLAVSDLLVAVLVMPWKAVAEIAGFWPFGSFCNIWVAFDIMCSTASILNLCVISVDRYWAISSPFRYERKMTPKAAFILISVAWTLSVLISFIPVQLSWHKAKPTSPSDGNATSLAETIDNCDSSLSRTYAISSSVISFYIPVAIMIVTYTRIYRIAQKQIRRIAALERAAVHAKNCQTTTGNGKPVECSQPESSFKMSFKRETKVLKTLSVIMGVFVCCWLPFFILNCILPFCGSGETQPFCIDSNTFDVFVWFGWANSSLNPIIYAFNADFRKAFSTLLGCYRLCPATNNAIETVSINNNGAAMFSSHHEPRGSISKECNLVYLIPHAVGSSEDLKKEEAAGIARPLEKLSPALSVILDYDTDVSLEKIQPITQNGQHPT
D1 mod confirm = D1 receptor (human) allosteric modulation, confirmed; shares compounds with D1 mod; HEK293 D1 CRE-luciferase, dopamine EC30 potentiation; stronger effect = higher value; luminescence at 10 µM; actives 88% (n = 2,200); AID 642;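 active = luminescence in either of two replicates above the same-plate mean plus 3 SD of the low-dose dopamine control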
D1 no dopamine = secondary test of D1 modulators: activity without dopamine. shares compounds with D1 mod. HEK293 D1 CRE-luciferase, luminescence, no dopamine; stronger effect = higher value. luminescence at 10 µM. actives 0.8% (n = 1,900); in the data active = luminescence above about 3900
Isoprot counter = counter-screen for D1 modulators: isoproterenol response in HEK293 cells | shares compounds with D1 mod | HEK293 D1 CRE-luciferase, isoproterenol EC30 counter-screen | calls only at 10 µM | actives 63% (n = 2,200);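 active = luminescence in either replicate above plate mean of wells with a partly effective reference agonist dose plus 3 SD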;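 note: isoproterenol raises cAMP through native beta-adrenoceptor Gs so signal bypasses D1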
Numbers without * were called inactive; i = inactive; · = no result given; + = active, no number. Rows were chosen to be rich in hits. Some 8.2% of all compounds tested hit in one or more screens of this group.

SMILES	M1 ag	HePTP inh	SF1 activator	RORa activator	M1 antagonist	D1 mod	D1 mod confirm	D1 no dopamine	Isoprot counter
O=C(OCn1nnc2ccccc2c1=O)C1CCN(S(=O)(=O)c2cccs2)CC1	0.022	-5	-10	28	-0.0094	4*	11392*	1780	i
COc1ccc(OC)c(NC(=O)CSc2nc3ccccc3c(=O)n2CCNC(C)=O)c1	0.83	10	11	-18	0.24	9.7*	9716*	1560	i
CCOC(=O)c1cc(CC)sc1NC(N)=O	·	-5	·	·	·	·	·	·	·
CCN=C(Nc1ccc2c(c1)OCO2)SC1CC(=O)N(c2ccccc2F)C1=O (stereo not drawn)	-0.3	0	-12	-9	0.14	6.4*	12104*	2380	+
CCC(=O)N1CCN(c2ccccc2NC(=O)COc2cccc(C)c2)CC1	2.6	5	-3	15	-0.6	1.2	·	·	·
OCCNc1ncc(-c2ccccc2)cn1	·	2	·	·	·	·	·	·	·
Cc1c(NS(=O)(=O)CC23CCC(CC2=O)C3(C)C)c(=O)n(-c2ccccc2)n1C (stereo not drawn)	-0.18	8	10	-6	1.4	3.3*	6536	1760	i
COc1ccc(-c2nnc(SCC#CCO)o2)cc1OC	0.34	7	-1	6	-0.75	15*	16500*	1544	+
O=C1CC(N2CCN(c3ccc(Cl)cc3)CC2)C(=O)N1CCc1ccccc1 (stereo not drawn)	·	0	·	·	·	·	·	·	·
Nc1nc(OCC(F)(F)F)cc(Oc2ccccc2F)n1	0.34	9	8	32	-0.86	8.7*	14824*	1612	+
CCNc1nc(NC(C)(C)C)nc(N(CC)n2cnnc2)n1	-0.39	-6	-11	2	-0.99	2.7*	8308*	1680	i
Fc1cccc(-n2c(-c3ccco3)nc3nc4ccccc4nc32)c1	-0.43	-3	10	-1	0.087	9.2*	16260*	1552	+
COc1ccc(CN2CCN(S(=O)(=O)c3ccc(F)cc3)CC2)cc1OC	0.52	0	17	-10	0.42	22*	24864*	1876	+
Cc1cccc(-c2nnc3sc(-c4ccccc4)nn23)c1	-0.92	3	-6	19	-0.35	7.6*	15580*	1692	+
c1cncc(-c2nc(-c3cccs3)cs2)c1	-0.61	15	10	40	0.12	·	·	·	·
O=S(=O)(c1ccccc1C(F)(F)F)N1CCOCC1	-0.44	-9	-14	10	0.21	4.9*	4520	1508	i
CCC(C)(c1ccc(C=O)s1)c1ccc(C=O)s1	·	3	·	·	·	·	·	·	·
CCOc1cc(C)c(Cl)cc1S(=O)(=O)N(C)C	0.62	7	-5	0	0.14	-0.83	·	·	·
CC(C)CCn1c(Sc2nc3ccccc3s2)nc2c1c(=O)[nH]c(=O)n2C	1.4	4	-12	-16	0.05	21*	19816*	1612	+
CCn1c(SCC(=O)OC(C)C)nnc1-c1cccc(Cl)c1	-0.32	-10	-1	7	·	-0.06	·	·	·
COCC(=O)Nc1nnc(Cc2ccc(OC)c(OC)c2)s1	0.85	5	16	-16	-0.1	9.8*	19508*	1696	+
O=C(NCC1CCCO1)c1c(O)c2ccccc2[nH]c1=O (stereo not drawn)	-0.028	3	44	22	-0.067	1.9	·	·	·
Cc1cccc(N(C(=O)Nc2ccccc2)C2=NCC(C)S2)c1 (stereo not drawn)	-1.7	1	26	25	-0.87	5.1*	6412*	·	+
CCOC(=O)c1sc2nc(N3CCCC3)c3c(c2c1N)CC(C)(C)OC3	-0.048	-4	-8	-12	-0.013	13*	21232*	1888	+
c1ccc(Cn2c(NCc3ccco3)nc3ccccc32)cc1	-0.38	4	0	-9	-0.78	12*	14512*	1716	i
SMILES	M1 ag	HePTP inh	SF1 activator	RORa activator	M1 antagonist	D1 mod	D1 mod confirm	D1 no dopamine	Isoprot counter
CCOc1ccc(N/C(=N/S(=O)(=O)c2ccccc2)c2ccccc2)cc1	·	5	·	·	·	·	·	·	·
CCc1cc2c(=O)c(-c3nc4ccccc4n3C)coc2c(CN2CCOCC2)c1O	0.15	5	10	-14	-0.63	-0.23	·	·	·
COCCN(C(C)=O)c1nnc(-c2ccccn2)s1	0.1	4	16	18	-0.7	0.27	·	·	·
Cn1c(-c2ccc3c(c2)OCO3)cnc1N	0.52	7	-5	0	-0.52	-1.1	·	·	·
COC(=O)c1cc(Br)c(=O)n(-c2ccccc2OC)c1	0.077	4	2	-4	-0.23	0.25	·	·	·
CSc1ncccc1C(=O)OCc1ccccc1	0.58	12	30	46	-0.98	·	·	·	·
CCOC(=O)C(=CNCC(=O)O)C(=O)OCC	·	2	·	·	·	·	·	·	·
N#Cc1c(-c2ccco2)cc(-c2cccnc2)nc1N	-0.15	3	11	6	0.026	8.3*	14352*	1676	+
CC(CCc1ccccc1)NC(=O)C1CCCN(c2nnc(-n3cccc3)s2)C1 (stereo not drawn)	2.4	5	1	6	0.01	-0.54	·	·	·
CCOc1ccccc1C1CC(=O)NC2=C1C(=O)CC(C)(C)C2 (stereo not drawn)	0.75	0	-2	14	-1.9	3.3*	5416	1524	i
O=C1/C(=C\c2ccccc2OS(=O)(=O)c2ccccc2[N+](=O)[O-])SC(=S)N1c1ccccc1	·	1	·	·	·	·	·	·	·
CCOc1cccc2cc(C(=O)Nc3cc(C)on3)c(=O)oc12	-0.57	10	8	2	-0.84	2.6*	4892	1608	i
CCNc1nc(C)cc(COC)c1C#N	-0.029	8	-11	6	-0.24	4.7*	10012*	·	+
COc1ccc(CN2CCN(S(=O)(=O)c3ccccc3)CC2)c(OC)c1	-1.5	9	5	-8	0.19	4.4*	6876*	1608	i
